Like-named read-outs stand apart in the source and are kept apart here.
Assays:
Measured LogD7.4 = format: physicochemical; details: pH 7.4
In short: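 LogD at pH 7.4 was determined experimentally by liquid-liquid distribution chromatography, run by a contract analytical lab. Each value is the average of two measurements. The assay's measurable range is 1–5 log units.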

[1] = tested on: HL-60 (acute promyelocytic leukemia); experiment: Alamar blue cytotoxicity assay, HL-60; format: cell-based, human
[2] = tested on: CCRF-CEM (acute lymphoblastic leukemia); experiment: Alamar blue cytotoxicity assay, CCRF-CEM; format: cell-based, human; details: read-out: Growth inhibitory activity (IC50) CCRF-CEM
In short: (§1)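 Suspension cells (CCRF-CEM; TEX in IMDM with L-glutamine, 15% FBS, SCF 20 ng/mL, IL-3 2 ng/mL, penicillin/streptomycin) were seeded at 10,000 cells/well 24 h before compound addition. Cultures were kept at 37 °C in humidified 5% CO₂. Viability was read with Alamar blue. IC50 is mean ± S.D. of n ≥ 3 biological replicates.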

[3] = tested on: U-87 MG (glioblastoma multiforme); experiment: Alamar blue cytotoxicity assay, U-87 MG; format: cell-based, human; details: read-out: Growth inhibitory activity (IC50) U-87 MG
[4] = tested on: GBM6 (glioblastoma multiforme); experiment: Alamar blue cytotoxicity assay, GBM6; format: cell-based, human
[5] = tested on: MCF-7 (breast adenocarcinoma); experiment: Alamar blue cytotoxicity assay, MCF-7; format: cell-based, human
In short: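 MCF-7 cells were grown in MEM with 10% FBS, bovine insulin 0.01 mg/mL, penicillin and streptomycin at 37 °C in 5% CO₂. They were detached with trypsin-EDTA or TrypLE and seeded at 5,000 cells/well 24 h before dosing. Readout was Alamar blue reduction. IC50 is mean ± S.D. from n ≥ 3 biological replicates.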

DU-145 (prostate cancer) = experiment: Alamar blue cytotoxicity assay, DU-145; format: cell-based, human
[6] = tested on: murine AML cell line B117P; experiment: Murine cytotoxicity assay, B117P; format: cell-based; details: read-out: Growth inhibitory activity (IC50) B117P
In short: (§2)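 Murine AML lines were used: B117P and B140P from BXH-2 mice, which develop leukemia from an endogenous murine leukemia virus, and their counterparts B117H and B140H. Cells per well were 25,000 (B117P), 28,000 (B117H), 36,000 (B140P) and 44,000 (B140H) in 96-well format. IC50 values are mean ± S.D. from biological triplicate.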

[7] = tested on: murine AML cell line B117H (cytarabine-resistant); experiment: Murine cytotoxicity assay, B117H; format: cell-based; details: read-out: Growth inhibitory activity (IC50) B117H
In short: as §2

[8] = tested on: murine AML cell line B140P; experiment: Murine cytotoxicity assay, B140P; format: cell-based; details: read-out: Growth inhibitory activity (IC50) B140P
In short: as §2

[9] = tested on: murine AML cell line B140H (cytarabine-resistant); experiment: Murine cytotoxicity assay, B140H; format: cell-based; details: read-out: Growth inhibitory activity (IC50) B140H
In short: as §2

TEX cells [10] = experiment: Alamar blue cytotoxicity assay, TEX; format: cell-based, human; details: read-out: Growth inhibitory activity (IC50) TEX
In short: as §1

[11] = tested on: total bone marrow cell population; experiment: Flow cytometry viability of total bone marrow cells; format: cell-based, human
In short: (§3)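 Cells were plated at 1 × 10⁶ cells/mL with test compound (25 µM) or doxorubicin (0.5 µM) for 12 h (final DMSO 0.03%). Staining was CD34/CD38, then Annexin V/7-AAD, with over 5 × 10⁴ events. Viability is the unstained fraction, mean ± S.D. of n ≥ 3; unpaired t-tests.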

CD34+CD38− TEX cells = experiment: Flow cytometry viability of CD34+CD38− TEX cells; format: cell-based; details: Homo sapiens, 12 h; for viability at 25 µM: read-out: cell viability of CD34+CD38− TEX cells
In short: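 TEX cells at 1 × 10⁶ cells/mL were dosed for 12 h at 37 °C, 20% O₂, 5% CO₂ (final DMSO 0.03% v/v). Test compound was given at 25, 15 or 2.5 µM; the doxorubicin reference at 2.5, 0.5 or 0.05 µM. Cells were stained for CD34/CD38 (10 min, 4 °C), then Annexin V-FITC/7-AAD (10 min, RT, dark). Over 5 × 10⁴ events were collected. Viable cells were double-negative. Values are mean ± S.D. of 3–5 biological replicates; unpaired t-test versus untreated.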

TEX cells [12] = experiment: Methylcellulose clonal growth assay with TEX cells; format: cell-based, human; details: 11 d growth on methylcellulose
In short: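 TEX cells were suspended in methylcellulose medium with penicillin (100 I.U./mL) and streptomycin (100 µg/mL) at a final 1.2 × 10⁴ cells/mL, i.e. 6,000 cells/well. Test compound, diluted in TEX medium, or DMSO (0.05%, control) was added. Cells were plated as technical triplicates and grown 11 d at 37 °C, 5% CO₂. Two people counted colonies independently at 10X. Values are the mean of 3 biological replicates ± S.D., with unpaired t-tests against DMSO.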

TEX cells [13] = experiment: Intracellular ROS induction; format: cell-based, human; details: 30 min
In short: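 TEX cells were seeded at 5 × 10⁵ cells/mL and incubated overnight at 37 °C, 5% CO₂. They were then exposed to test compound at 25 or 100 µM, with H₂O₂ 100 µM as positive control. CellROX Green (5 µM final) was added at once, followed by 30 min at 37 °C. Cells were washed twice in FACS buffer and 5 × 10⁴ events recorded. Median fluorescence was normalized to untreated control. Runs were in quadruplicate (H₂O₂ triplicate); mean ± S.D.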

CD34+CD38− BM cells = experiment: Flow cytometry viability of CD34+CD38− bone marrow cells; format: cell-based, human; details: 0.5 µM, 12 hr
In short: as §3

[14] = tested on: NCI/ADR-RES (ovarian cancer; adriamycin-resistant); details: read-out: IC50 NCI/ADR-RES, previously reported; cited from earlier work
[15] = tested on: NCI/ADR-RES (ovarian cancer; adriamycin-resistant); experiment: Alamar blue cytotoxicity assay, NCI/ADR-RES; format: cell-based, human; details: read-out: Growth inhibitory activity (IC50) NCI/ADR-RES; mean ± S.D.
In short: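 Adherent NCI/ADR-RES cells were seeded at 5,000 cells/well 24 h prior to compound treatment and kept at 37 °C, 5% CO₂. Growth was measured by Alamar blue. IC50 values are mean ± S.D. over n ≥ 3 biological replicates.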

[16] = Homo sapiens, HL-60, read-out: Growth inhibitory activity (IC50) HL-60
[17] = Homo sapiens, GBM6, read-out: Growth inhibitory activity (IC50) GBM6
[18] = Homo sapiens, MCF7, read-out: Growth inhibitory activity (IC50) MCF-7
[19] = Homo sapiens, DU-145, read-out: Growth inhibitory activity (IC50) DU-145
[20] = 15 µM, N.D. = clonal growth not detected
[21] = read-out: Growth inhibitory activity (IC50) HL-60, mean ± S.D.
[22] = read-out: Growth inhibitory activity (IC50) GBM6, mean ± S.D.
[23] = read-out: Growth inhibitory activity (IC50) MCF-7, mean ± S.D.
[24] = read-out: Growth inhibitory activity (IC50) DU-145, mean ± S.D.

## C=C1C(=O)O[C@@H]2/C=C(\C)CC/C=C(\C)CC[C@@H]12 [CTL, Costunolide]
Measured LogD7.4
  chromatographic logD: 2.9
[1]; [16]
  IC50: 13 ± 0.2 µM
[2]; Homo sapiens, CCRF-CEM
  IC50: 2.3 ± 0.2 µM
[3]; Homo sapiens, U-87 MG
  IC50: 9.6 ± 0.8 µM
[4]; [17]
  IC50: 7 ± 1.8 µM
[5]; [18]
  IC50: 17.5 ± 3.7 µM
DU-145 (prostate cancer); [19]
  IC50: 7.7 ± 2.8 µM
[6]; Mus musculus
  IC50: 3.5 ± 0.4 µM
[7]; Mus musculus
  IC50: 4.8 ± 0.7 µM
[8]; Mus musculus
  IC50: 3.6 ± 1.2 µM
[9]; Mus musculus
  IC50: 2.8 ± 0.7 µM
TEX cells [10]; Homo sapiens, 48 h
  IC50: 4.9 ± 0.4 µM
[11]; 25 µM, 12 h
  reduction in total BM viability: 22–26%
CD34+CD38− TEX cells
  viability at 25 µM: 1 to 10%
TEX cells [12]; 2.5 µM
  Colonies (mean number ± S.D.): 6.9 ± 3.6
TEX cells [12]; [20]
  Colonies (mean number ± S.D.): 5.6 ± 4.7
TEX cells [13]; 100 µM
  induction of intracellular ROS (MFI normalized to untreated control): 2.2 fold

## C=C1C(=O)O[C@H]2[C@H]1CCC(C)=C1CC[C@@](C)(O)[C@@H]12 [Compound 1, Micheliolide]
Measured LogD7.4
  chromatographic logD: 2.18
[1]; [16]
  IC50: 9.2 ± 2.2 µM
[2]; Homo sapiens, CCRF-CEM
  IC50: 2.7 ± 1.1 µM
[3]; Homo sapiens, U-87 MG
  IC50: 17.8 ± 5 µM
[4]; [17]
  IC50: 8.5 ± 0.7 µM
[5]; [18]
  IC50: 9.6 ± 1 µM
DU-145 (prostate cancer); [19]
  IC50: 14.8 ± 4 µM
[6]; Mus musculus
  IC50: 6.4 ± 1 µM
[7]; Mus musculus
  IC50: 8.8 ± 1.7 µM
[8]; Mus musculus
  IC50: 10 ± 0.4 µM
[9]; Mus musculus
  IC50: 9.3 ± 1.5 µM
TEX cells [10]; Homo sapiens, 48 h
  IC50: 2.7 ± 0.4 µM
[11]; 25 µM, 12 h
  reduction in total BM viability: 22–26%
CD34+CD38− TEX cells
  viability at 25 µM: 1 to 10%
TEX cells [12]; 2.5 µM
  Colonies (mean number ± S.D.): 4.2 ± 2.5
TEX cells [13]; 25 µM
  induction of intracellular ROS (MFI normalized to untreated control): 1.7 fold
TEX cells [13]; 100 µM
  induction of intracellular ROS (MFI normalized to untreated control): 2.9 fold

## OO [hydrogen peroxide]
TEX cells [13]; 100 µM
  induction of intracellular ROS (MFI normalized to untreated control): 3.1 fold

## COc1cccc2c1C(=O)c1c(O)c3c(c(O)c1C2=O)C[C@@](O)(C(=O)CO)C[C@@H]3O[C@H]1C[C@H](N)[C@H](O)[C@H](C)O1 [DOX, Doxorubicin]
[11]; 0.5 µM, 12 hr
  reduction in total BM viability: 56%
CD34+CD38− BM cells
  reduction in the primitive CD34+CD38− BM population viability: 85%
CD34+CD38− TEX cells; read-out: viability of CD34+CD38− TEX cells
  viability at 0.5 µM: 6%
TEX cells [12]; 0.1 µM
  Colonies (mean number ± S.D.): 0.7 ± 1.3
[14]
  IC50: > 500 µM

## Nc1ccn([C@@H]2O[C@H](CO)[C@@H](O)[C@@H]2O)c(=O)n1 [AraC, cytarabine]
TEX cells [12]; 0.1 µM
  Colonies (mean number ± S.D.): 2.6 ± 1.0

## C=C1C(=O)OC2C1CCC(C)=CCCC1(C)OC21 (stereo not drawn) [Compound 2, cis-PTL]
Measured LogD7.4; average of two measurements
  LogD7.4: 2.00
[1]; [21]
  IC50: 8 ± 1.1 µM
[2]; mean ± S.D.
  IC50: 2.2 ± 1 µM
[3]; mean ± S.D.
  IC50: 9.1 ± 4.4 µM
[4]; [22]
  IC50: 3.3 ± 0.8 µM
[5]; [23]
  IC50: 7.5 ± 0.8 µM
DU-145 (prostate cancer); [24]
  IC50: 6 ± 4.2 µM
[15]
  IC50: 9.4 ± 2.1 µM

## Nc1ccn([C@@H]2O[C@H](CO)[C@@H](O)C2(F)F)c(=O)n1 [gemcitabine]
[14]
  IC50: > 500 µM

## C=C1C(=O)O[C@@H]2[C@H]3O[C@]3(C)CC/C=C(\CO)CC[C@@H]12 [MelB, Melampomagnolide B]
[1]; [21]
  IC50: 7.5 ± 3 µM
[2]; mean ± S.D.
  IC50: 5.5 ± 1.2 µM
[3]; mean ± S.D.
  IC50: 16.3 ± 6.8 µM
[4]; [22]
  IC50: 4.5 ± 1.9 µM
[5]; [23]
  IC50: 9.5 ± 1.9 µM
DU-145 (prostate cancer); [24]
  IC50: 14.3 ± 5.9 µM
[15]
  IC50: 15 ± 4.9 µM
[6]; mean ± S.D.
  IC50: 2.1 ± 0.8 µM
[7]; mean ± S.D.
  IC50: 2.5 ± 1 µM
[8]; mean ± S.D.
  IC50: 2.9 ± 1 µM
[9]; mean ± S.D.
  IC50: 2.2 ± 0.7 µM
TEX cells [10]; 48 hr treatment, mean ± S.D.
  IC50: 6.8 ± 2.3 µM
[11]; 25 µM, 12 h
  reduction in total BM viability: 22–26%
TEX cells [12]; 2.5 µM
  Colonies (mean number ± S.D.): 5.3 ± 1.6
TEX cells [12]; [20]
  Colonies (mean number ± S.D.): 0.1 ± 0.3
TEX cells [13]; 25 µM
  induction of intracellular ROS (MFI normalized to untreated control): No observable induction of ROS
TEX cells [13]; 100 µM
  induction of intracellular ROS (MFI normalized to untreated control): No observable induction of ROS

— article PMC4697833 (Bioorganic & medicinal chemistry, 2015)
